In ChEMBL document CHEMBL4043089, “Allosteric Targeting of the Fanconi Anemia Ubiquitin-Conjugating Enzyme Ube2T by Fragment Screening” (J Med Chem, 2017):
Substitutions are numbered along the chain they refer to. Activity calls are given as the source filed them. No cut-off for these calls is given here.

Experiments:
[1] = target: T1, Ubiquitin-conjugating enzyme E2 T (Homo sapiens) (UniProt Q9NPD8); assay: Binding affinity to [1H-15N]-labeled N-terminal 6xHis-Smt3 tagged human Ube2T (1 to 154 residues) expressed in Escherichia coli BL21(DE3) by chemical shift perturbation assay
T1 sequence (whole entry): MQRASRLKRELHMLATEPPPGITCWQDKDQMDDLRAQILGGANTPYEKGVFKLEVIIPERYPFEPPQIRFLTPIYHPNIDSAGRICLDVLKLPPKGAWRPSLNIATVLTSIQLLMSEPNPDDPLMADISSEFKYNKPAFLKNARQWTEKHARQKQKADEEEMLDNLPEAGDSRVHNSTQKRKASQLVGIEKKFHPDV

[2] = target: Ubiquitin-conjugating enzyme E2 D3 (Homo sapiens) (UniProt P61077); assay: Inhibition of UbcH5c (unknown origin) assessed as RNF4 ubiquitination at 2.5 mM after 15 mins in presence of fluorescently-labeled […] by fluorescence assay
Ubiquitin-conjugating enzyme E2 D3 (Homo sapiens), sequence (P61077 whole entry, looked up): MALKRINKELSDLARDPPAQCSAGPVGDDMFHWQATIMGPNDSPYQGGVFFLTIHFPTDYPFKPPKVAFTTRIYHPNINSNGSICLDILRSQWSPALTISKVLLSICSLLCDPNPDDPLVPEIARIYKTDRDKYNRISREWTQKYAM

[3] = target: T1, Ubiquitin-conjugating enzyme E2 T (Homo sapiens); assay: Inhibition of full length N-terminal 6xHis-Smt3 tagged human Ube2T expressed in Escherichia coli BL21(DE3) assessed as FANCD2 ubiquitination at 2.5 mM after 15 mins in presence of fluorescently-labeled Ub/recombinant human E1/FANCL in 0.05% Tween20 containing buffer by fluorescence assay
[4] = target: T1, Ubiquitin-conjugating enzyme E2 T (Homo sapiens); assay: Inhibition of full length N-terminal 6xHis-Smt3 tagged human Ube2T expressed in Escherichia coli BL21(DE3) assessed as FANCD2 ubiquitination after 15 mins in presence of fluorescently-labeled Ub/recombinant human E1/ATP by fluorescence assay
Summary of the method: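 Ube2T-driven FANCD2 monoubiquitination with E1, FANCL and fluorescently labelled ubiquitin, tested as a four-point titration. Gels were fluorescence-scanned, and the integrated intensity of the monoubiquitinated FANCD2 band was normalized to DMSO reactions. Three independent experiments, plotted as mean ± range.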

[5] = test system: T2, Ubiquitin-conjugating enzyme E2 T (Homo sapiens), Q9NPD8 [P73K]; assay: Binding affinity to full length recombinant N-terminal 6xHis-Smt3 tagged human Ube2T P73K mutant expressed in Escherichia coli BL21(DE3) by ITC
T2 sequence (whole entry): T1 sequence (whole entry) with P73K

[6] = target: T3, Ubiquitin-conjugating enzyme E2 T (Homo sapiens, UniProt Q9NPD8); assay: Binding affinity to full length N-terminal 6xHis-Smt3 tagged human Ube2T expressed in Escherichia coli BL21(DE3) by ITC
T3 sequence (Q9NPD8 whole entry): T1 sequence (whole entry)

`NC(=O)c1ccc(-c2ccccn2)s1` was tested, and the Activity [1] was “Dose-dependent effect”.

`Nc1nc(-c2ccccc2)cs1` was tested, and the inhibition [2] was “inactive”, the inhibition [3] was “Active” and the inhibition [4] was “Dose-dependent effect”. The Activity [1] was “Dose-dependent effect” and the Activity [5] was “Active”.

For `N#Cc1cc(-c2ccccc2)oc1N`, the Activity [1] was “Dose-dependent effect”.

For `NC(=O)C1CCCc2c1[nH]c1ccc(Cl)cc21` (configuration not stated), the inhibition [2] was “inactive”, the inhibition [3] was “Active” and the inhibition [4] was “Dose-dependent effect”. The Activity [1] was “Dose-dependent effect” and the Activity [5] was “Active”.

`NCc1nc2ccccc2s1` was tested, and the Kd [6] was 1300 µM, the inhibition [2] was “inactive” and the inhibition [3] was “Active”. For the same compound, the inhibition [4] was “Dose-dependent effect” and the Activity [1] was “Dose-dependent effect”.
